# Mdm2 MdmX PPI: disrupts the human Mdm2-MdmX interaction; O15151+Q00987; SaOS-2 split-luciferase Mdm2/MdmX complementation, luminescence; inhibition, % at 8 µM; 330,000 tested, 3% active; AID 485346;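 active = inhibition of at least 50% at 8 µM in the primary screen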
# Target sequence (O15151 whole entry, looked up): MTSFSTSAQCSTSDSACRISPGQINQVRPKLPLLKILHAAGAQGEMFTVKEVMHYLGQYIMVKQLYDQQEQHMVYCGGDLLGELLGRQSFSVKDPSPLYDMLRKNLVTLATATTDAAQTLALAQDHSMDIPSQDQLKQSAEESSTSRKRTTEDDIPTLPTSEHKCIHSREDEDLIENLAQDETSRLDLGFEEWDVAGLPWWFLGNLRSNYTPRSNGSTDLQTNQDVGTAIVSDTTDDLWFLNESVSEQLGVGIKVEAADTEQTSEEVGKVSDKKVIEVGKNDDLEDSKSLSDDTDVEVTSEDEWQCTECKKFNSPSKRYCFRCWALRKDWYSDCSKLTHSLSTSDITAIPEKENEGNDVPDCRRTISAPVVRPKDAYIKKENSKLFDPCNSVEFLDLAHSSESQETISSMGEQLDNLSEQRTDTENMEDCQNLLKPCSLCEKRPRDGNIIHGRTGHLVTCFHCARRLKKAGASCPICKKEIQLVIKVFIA
# Target sequence (Q00987 whole entry, looked up): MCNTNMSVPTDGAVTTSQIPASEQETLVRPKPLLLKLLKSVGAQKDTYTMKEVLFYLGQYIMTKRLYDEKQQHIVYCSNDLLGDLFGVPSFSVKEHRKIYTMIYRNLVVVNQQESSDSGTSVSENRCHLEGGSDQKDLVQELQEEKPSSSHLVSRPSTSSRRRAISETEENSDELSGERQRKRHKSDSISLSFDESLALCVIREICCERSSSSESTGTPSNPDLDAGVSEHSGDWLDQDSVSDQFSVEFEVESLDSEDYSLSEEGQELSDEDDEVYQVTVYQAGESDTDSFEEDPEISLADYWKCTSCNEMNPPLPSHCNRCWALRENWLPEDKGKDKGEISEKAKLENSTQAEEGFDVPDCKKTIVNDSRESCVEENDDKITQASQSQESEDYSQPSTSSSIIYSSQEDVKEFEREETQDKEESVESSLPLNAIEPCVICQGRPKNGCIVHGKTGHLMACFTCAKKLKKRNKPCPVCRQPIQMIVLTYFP
# T cruzi inh: blocks replication of Trypanosoma cruzi. T. cruzi beta-gal in NIH3T3, luminescence, 90 h. inhibition, % (no concentration beside the values). 300,000 tested, 1.4% active. AID 1885;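 active = mean inhibition across valid replicates above about 55%, limit read from the data; inconclusive = mean below that limit but half or more replicates reach it; inactive = mean below it, under half of replicates reach it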;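 note: signal also drops with host cell toxicity which is not excluded here; higher percent means less beta-gal luminescence so fewer parasites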
#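 Incubation – ≥90 h infection period, 3 h prior cell attachment · System – NIH/3T3 fibroblasts plus reporter T. cruzi · Doses – compound pinned at 50 nL/well, DMSO · Read-out basis – percent inhibition of parasite-derived β-gal signal · Signal – luminescent β-galactosidase signal after 60 min lysis · Also added – 5000 T. cruzi trypomastigotes/well · Medium – Low-serum DMEM with 2% FBS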
# Lmaj promast: Leishmania major promastigote growth inhibition | AID 1063 | 200,000 tested, 9% active | inhibition, % at 10 µM | Leishmania major promastigotes, resazurin fluorescence viability; in the data active = inhibition above about 50%;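 note: promastigotes grown with compound for 44 hours at 28 °C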
# SKKanGAS inh: blocks kanamycin growth of S. pyogenes SKKanGAS strain; BacTiter-Glo, 6 h; inhibition, % at 7.5 µM; 300,000 tested, 1.3% active;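 active = mean replicate score, as percent of positive control median, at least 50; inconclusive = mean below 50 but one replicate at or above 50; inactive = mean and every replicate below 50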;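 note: strain carries kanamycin resistance gene driven by streptokinase promoter and grows in 40 µg/ml kanamycin; loss of luminescence reflects streptokinase promoter inhibition or plain growth inhibition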
# Beta cell apopt: blocks beta cell apoptosis. INS-1E cytokine-induced death, ATP luminescence, 48 h; percent of positive-control rescue, neutral wells zero. protection from apoptosis, % (concentration not given with the values). 300,000 tested, 0.8% active. AID 435005;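 active = Every replicate reaches about 75%, or at least half do and their mean reaches it too, limit read from the data; inconclusive = At least half of replicates reach the limit but their mean does not; inactive = Under half of replicates reach the limit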;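 note: higher means more ATP so stronger rescue from cytokine killing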
# CSC inhib: blocks cancer stem cells; cancer stem cell-like cells viability, luminescence; inhibition, % at 7.5 µM; 300,000 tested, 1.1% active; in the data active = inhibition above about 75%; inconclusive = no clear call, values can overlap the other calls; tested in HMLE shEcad cells
# Mdm2-MdmX conf: human Mdm2/MdmX binding inhibition, confirmed | inhibition, % at 8 µM | shares compounds with Mdm2 MdmX PPI | luminescent assay | 10,000 tested, 55% active; in the data active = inhibition above about 40%
# Full FLuc ctr: full-length luciferase inhibition in Mdm2/MdmX counter-screen. shares compounds with Mdm2 MdmX PPI. SaOS-2 full-length luciferase counterscreen, luminescence. inhibition, % at 8 µM. 6,200 tested, 77% active. AID 504607;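 active = mean inhibition at 8 µM reaching about 37%, which flags the compound as non-specific, limit read from the data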;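 note: p53-null SaOS-2 cells with luciferase driven by a doxycycline-inducible promoter; compound on cells about two nights before reading with doxycycline added after day one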
# A number is an active result; 0 = inactive; ? = inconclusive; - = no result shown. The list is not random: actives were taken first. Their share in the collection is about 9.4%.
SMILES,Mdm2 MdmX PPI,T cruzi inh,Lmaj promast,SKKanGAS inh,Beta cell apopt,CSC inhib,Mdm2-MdmX conf,Full FLuc ctr
COc1cccc(/C=C2\SC(=S)N(CCCC(=O)N3CCCCC3)C2=O)c1,88,0,-,0,0,0,62,0
CCn1c(Cl)c(C=O)s/c1=N\S(=O)(=O)c1ccccc1,100,55,-,0,117,?,98,51
CCOC(=O)c1c(CC(C)C)csc1NC(=O)c1ccccc1C(=O)O,0,0,-,0,0,0,-,-
CCCNC(=O)c1nnsc1S(=O)c1ccc(Cl)cc1 (centres undefined),97,67,100,0,-,-,100,0
N#C/C(=N/Nc1ccc(OC(F)(F)F)cc1)C(N)=S,78,0,-,115,88,0,88,0
C[C@@H]1CN([C@H](C)CO)C(=O)c2cc(NC(=O)Nc3cccc4ccccc34)ccc2O[C@H]1CN(C)Cc1ccc(C(F)(F)F)cc1,56,-,-,-,-,-,0,81
FC(F)(F)c1cc(CO[C@@H]2CCCN[C@@H]2c2ccccc2)cc(C(F)(F)F)c1,59,-,-,-,0,0,0,-
Cc1cccc(C)c1NC(=O)COC(=O)c1cccc2c1C(=O)c1ccccc1C2=O,59,0,0,0,0,0,0,77
CCOc1cc(N2CCOCC2)c(OCC)cc1NC(=O)c1cc(-c2ccco2)nc2ccccc12,70,0,0,0,0,0,66,72
COc1cc(-c2nnc(NC(=O)CCS(=O)(=O)c3ccccc3)o2)cc(OC)c1OC,79,0,-,0,-,0,65,63
O=S1(=O)CCOCCCN1Cc1ccccc1F,0,0,-,0,0,0,-,-
O=C(O)Cc1ccc(NS(=O)(=O)c2ccc3ccccc3c2)cc1,0,0,-,0,0,0,-,-
CCN1C(=O)c2cccc3c(S(=O)(=O)Nc4ccccc4)ccc1c23,81,0,0,0,0,0,73,70
CC(=O)Nc1ccc(CN2CCCC(CO)(Cc3cccc(Cl)c3)C2)cc1 (centres undefined),0,0,-,0,0,0,-,-
Nc1ccc2c(c1)C(=O)Cc1ccccc1S2,0,0,0,0,0,0,-,-
CC(C)(C)OC(=O)[C@H](Cc1ccccc1)NC(=O)c1nc[nH]c1C(=O)N1CCN(C(=O)OC(C)(C)C)CC1,74.0,0,-,0,0,0,0,-
N#Cc1cc2cc3c(cc2nc1SCC(=O)N1CCOCC1)OCCO3,83.6,0,-,0,0,-,87.5,80.6
CCCCNC(=O)C1CC(=O)N(CCc2ccccc2)C1 (centres undefined),0,0,0,0,0,0,-,-
O=C(c1ccc(CS(=O)c2cccc(Cl)c2)o1)N1CCCCCC1 (centres undefined),0,0,-,0,0,0,-,-
CC1CCN(CC(O)Cn2c3ccccc3c3ccccc32)CC1 (centres undefined),0,0,-,0,0,0,-,-
CCC(C)Sc1cccc(-c2nc3ccc(Cl)cn3c2NCc2ccccc2)c1 (centres undefined),66,0,-,0,0,0,0,-
CC(C)(C)c1ccc(C2CC2C(=O)N/N=C\c2ccc[nH]2)cc1 (centres undefined),84,60,0,0,109,0,73,0
COc1cc(OC)cc(-c2c(C#Cc3ccsc3)c3cc(-c4ccc(CN5CCOCC5)cc4)ccc3n2C)c1,0,-,-,-,0,0,-,-
O=C(c1cc2nc(-c3ccc(Cl)cc3)cc(C(F)(F)F)n2n1)N1CCOCC1,0,0,0,0,0,0,-,-
O=C(CN1CCN(C/C=C/c2ccccc2)CC1)Nc1ccccc1C(=O)NC1CC1,0,0,-,0,0,0,-,-
SMILES,Mdm2 MdmX PPI,T cruzi inh,Lmaj promast,SKKanGAS inh,Beta cell apopt,CSC inhib,Mdm2-MdmX conf,Full FLuc ctr
COc1ccc(CNC(=O)COC(=O)c2ccccc2OCC(=O)Nc2ccc(SC(F)F)cc2)cc1,99,0,-,0,0,0,0,-
COc1ccc(S(=O)(=O)N2CCC(C(=O)Nc3ccccc3N3CCCCC3)CC2)cc1OC,0,0,-,0,0,0,-,-
O=C(Nc1ccc(-c2nc3ccccc3[nH]2)cc1)c1ccc2c(c1)OCO2,90,0,0,0,0,0,67,0
O=C(NCc1ccccc1)NC1(C(=O)Nc2ccc3c(c2)OCCO3)CCCCC1,0,0,0,0,0,0,-,-
O=C(NCCCn1ccnc1)C1CC2CCC1C2 (centres undefined),0,0,0,0,0,0,-,-
CCOC(=O)c1cnc2c(OC)cccc2c1NCc1cccnc1,0,0,0,0,0,0,-,-
CC(C)(C)c1ccc(Cn2c(=N)n(CC(O)c3ccco3)c3ccccc32)cc1 (centres undefined),98,60,100,0,0,0,84,40
CC(=O)c1ccc(N2CCN(C(=O)c3cc(-c4ccc5c(c4)OCO5)nc4ccccc34)CC2)cc1,0,0,0,0,-,0,-,-
O=C(Nc1ccc(F)cc1F)c1cccc(C(=O)Nc2ccc(F)cc2F)n1,94.8,0,-,0,0,0,87.0,50.1
CCOc1ccc(C(C)=O)cc1CN1C(=O)c2ccccc2S1(=O)=O,0,0,-,0,0,0,-,-
Cc1cc2c(cc1S(=O)(=O)N(C)Cc1ccccc1)n(C)c(=O)c(=O)n2C,0,0,-,0,0,0,-,-
O=C(Nc1nc(-c2ccncc2)cs1)c1ccc(F)cc1,66.3,0,0,0,0,0,0,-
CCCC(=O)Nc1nnc(SCC(=O)N2CCCCC2)s1,0,0,-,0,0,0,-,-
O=C(NCCCn1ccnc1)c1cn(-c2ccccc2)nc1-c1ccc(F)cc1,0,0,0,0,0,0,-,-
Cc1ccc(S(=O)(=O)CCC(=O)Nc2nc(-c3cccnc3)cs2)cc1,58.5,0,-,0,0,0,0,66.3
Cc1c(Cl)cccc1NC(=S)NCCc1ccc(C(F)(F)F)cc1,0,0,0,0,0,0,-,-
CCOC(=O)c1ccc(NC(=O)c2cccc(S(=O)(=O)N3CCN(C(C)=O)CC3)c2)cc1,0,0,-,0,0,0,-,-
O=C(Nc1nc2ccccc2[nH]1)C1CC1,0,0,0,0,-,-,-,-
Cc1nc2ccccc2n1-c1nc(-c2ccco2)cc(C(F)(F)F)n1,77.2,0,0,0,131.0,148.5,100.2,0
CCCn1c(SCC(=O)N2CCCC(C)C2)nnc1-c1cccnc1 (centres undefined),0,0,0,0,0,0,-,-
CCN(CC)c1ccc(/C=N/NC(=O)c2ccco2)c(O)c1,59,61,-,-,93,113,57,55
COCCCNCCOCCOc1ccccc1-c1ccccc1,0,0,0,0,0,0,-,-
COc1ccc2[nH]c(=O)c(CN(C(=O)c3ccco3)C(C)C)cc2c1,0,0,-,0,0,0,-,-
Cc1cccc(C)c1NC(=O)CN1CCN(CCCC(c2ccc(F)cc2)c2ccc(F)cc2)CC1,60.2,-,-,-,-,-,43.5,74.2
O=C(NCCCO)c1c(O)c2cccc3c2n(c1=O)CCC3,81,0,-,0,0,0,56,0
CC(C)[C@H](NC(=O)OCc1ccccc1)C(=O)OCc1cc(=O)oc2cc(O)ccc12,0,0,-,0,-,0,-,-

# Compound activity (PubChem BioAssay)
